Rows were chosen to be rich in hits. Some 3% of all compounds tested hit in one or more screens of this group.
Kir21 block – inhibitors of mouse Kir2.1 inward-rectifier potassium channel; actives 0.85% (n = 310,000); AID 1672, 2009; B-score at 10 µM; HEK293-Kir2.1, FluxOR thallium flux fluorescence; stronger effect = lower value;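 active means fluorescence ratio B-score at or below minus 3 SD of library scores, with starting-brightness B-score within 2 SD, cut at about -4.2 in these data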;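 further: channel flux triggered by added potassium and thallium sulfate stimulus; B-score of peak minus minimum fluorescence over baseline after thallium stimulus; more negative B-score means stronger Kir2.1 block with less thallium influx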
SR-BI DiI-HDL act – activators of SR-BI mediated DiI-HDL uptake, primary screen, ldlA[mSR-BI] CHO cells, DiI fluorescence | activation, % at 12.5 µM | 3 h; 100 = double the neutral-control signal | actives 0.096% (n = 320,000);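 active means mean replicate activation of at least 60% and every replicate at or above 60%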
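Material – SR-BI-overexpressing, LDLR-lacking CHO cells · Medium – BSA-supplemented, HEPES-buffered Ham's F12, pH 7.4 · Doses – single concentration · Times – compound with DiI-HDL co-incubation, 3 h at 37 °C · Measured by – bottom-read fluorescence, 550/595 nm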
TMEM16A act – TMEM16A chloride channel activators or potentiators, primary screen, cell-based, HTS. Anoctamin-1 (Mus musculus), Q8BHY3. HEK293 TMEM16A/YFP-H148Q/I152L, iodide quench fluorescence; stronger effect = lower value. B-score at 10 µM. actives 0.3% (n = 340,000). AID 623877, 2012;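 active means fluorescence-ratio B-score plate-corrected deviation score at least 3 library SD below zero, with starting fluorescence score within 5 deviations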;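 further: channel opened by trigger with iodide after compound preincubation; score built on the fluorescence ratio of max minus min over baseline; more negative score means more quench and so TMEM16A activation or potentiation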
SR-BI HDL uptake – inhibitors of SR-BI mediated HDL lipid uptake, primary screen, ldlA[mSR-BI] cells, fluorescence, single point. Scavenger receptor class B member 1 (Mus musculus), Q61009. ldlA[mSR-BI] CHO cells, DiI-HDL uptake fluorescence, 3 h. inhibition, % at 12.5 µM. actives 0.96% (n = 320,000). AID 488896, 2010;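 active means mean replicate inhibition of at least 70% and a set share of replicates each scoring 70 or more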
DNA FID counter – compounds displacing fluorescent DNA intercalator, primary screen, artefact control for HCV NS3 helicase inhibitor project, biochemical, FID fluorescence | actives 0.17% (n = 290,000) | inhibition, % at 7.9 µM | DNA fluorescent intercalator displacement | AID 1845, 2009; in the data active means inhibition above about 37%;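 further: higher means more ethidium bromide displaced from hairpin DNA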
TMEM16A inh – TMEM16A chloride channel inhibitors, primary screen, cell-based, HTS; Anoctamin-1 (Mus musculus), Q8BHY3; HEK293 TMEM16A/YFP iodide influx fluorescence, ionomycin; normalized B-score (activity score, 25-100; higher = stronger inhibition) at 10 µM; actives 1.2% (n = 310,000);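 active means ratio plate-corrected score three or more library SD toward inhibition, starting fluorescence score within five deviations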;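 further: score derived from kinetic fluorescence span divided by baseline fluorescence per well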
Hits are given with their value; - = inactive; . = no result shown.

SMILES | Kir21 block | SR-BI DiI-HDL act | TMEM16A act | SR-BI HDL uptake | DNA FID counter | TMEM16A inh
c1csc(-c2nc(NCCCN3CCOCC3)c3ccccc3n2)c1 | - | . | - | . | 61 | -
Cc1cc(OC(C)C)nc(NCc2ccccc2)n1 | - | - | - | - | - | -
C[C@@]12CCC[C@@](C)(C(=O)O)C1CC[C@@]13C[C@@H](NCc4ccccc4)[C@@](C)(CCC12)C3 (some centres not stated) | . | - | - | - | . | .
COc1ccc(C(=O)N2CCCC(c3ccccc3)C2)cc1 (configuration not stated) | . | - | - | - | - | -
Cc1ccccc1CC1(CO)CCCN(Cc2ccn[nH]2)C1 (configuration not stated) | - | - | - | - | - | -
COc1ccc(C(C)=O)cc1COC(=O)c1ccc(C)c(S(=O)(=O)N2CCOCC2)c1 | . | - | - | 70.5 | . | .
CC(=O)Nc1cc2c3c(cccc3c1)-c1ccccc1-2 | . | - | - | - | . | .
N#C/C(=C\c1cccc(Br)c1)C(=O)N1CCCCC1 | -6.9 | - | - | - | - | -
COc1ccc(/C=N/Nc2nc(Nc3ccccc3)nc(N3CCCCC3)n2)c(OC)c1 | - | - | - | 89.2 | - | -
COc1ccc(Br)cc1/C=N/NC(=O)c1ccc(OC)c(OC)c1 | - | - | - | 92 | - | -
Cc1ccc(O)c(O)c1 | - | . | . | . | . | -
O=C(COc1cc2oc(=O)c3c(c2cc1Cl)CCC3)N1C[C@H]2C[C@@H](C1)c1cccc(=O)n1C2 | - | - | - | - | - | -
CCC(C)c1ccc(C(CC)NC(=O)C2CCCO2)cc1 (configuration not stated) | - | - | - | - | - | -
CC(=O)c1c(C)[nH]c(C(=O)CSc2nnc(-c3ccco3)n2Cc2ccccc2)c1C | - | - | - | 80 | - | -
COc1cc(/C=C2\CCCc3c2nc2ccccc2c3C(=O)O)cc(OC)c1O | - | 231 | - | - | - | -
CC(/C=C/c1ccccc1)=N/NC(=O)c1cnccn1 | - | - | - | - | - | -
CN(c1ccc(OCc2nnc(-c3ccccc3)o2)cc1)S(=O)(=O)c1ccccc1 | - | - | - | - | - | -
COc1cc(CNCCO)cc(Cl)c1OCc1ccc(Cl)cc1Cl | -11.3 | - | - | - | 43.4 | -
COc1ccc(C(=O)N2CC(c3ccc(Cl)cc3)CC2=O)cc1 (configuration not stated) | - | . | - | . | . | -
COc1ccccc1NS(=O)(=O)c1ccc(O)c(C(N)=O)c1 | -4.2 | - | - | - | - | -
O=C(NCc1ccc(Cl)cc1)C1CCCN(c2cnccn2)C1 (configuration not stated) | - | - | - | - | - | -
COc1cc(CNCCO)cc(Br)c1OCc1ccccc1Cl | -12.9 | - | - | - | - | -
COc1ccc(S(=O)(=O)N2CCOCC2)cc1NC(=O)C1COc2ccccc2O1 (configuration not stated) | - | - | - | - | . | -
Cc1ccc(-c2nnc(NC(=O)Cc3ccc(F)cc3)o2)c(C)c1 | - | - | - | - | - | -
CCOc1cc(-c2nc(-c3ccncc3)no2)cc(OCC)c1OCC | - | - | - | - | - | -
SMILES | Kir21 block | SR-BI DiI-HDL act | TMEM16A act | SR-BI HDL uptake | DNA FID counter | TMEM16A inh
O=C(Cn1cnc2cc([N+](=O)[O-])ccc2c1=O)Nc1cccc(S(=O)(=O)N2CCCCC2)c1 | . | - | - | - | . | .
CCCCCCCCn1c2c(c(=N)c3ccccc31)CCC2 | -15 | - | - | - | - | .
COc1ccc(NC(=O)c2ccc(Cl)nc2)cc1S(=O)(=O)N1CCCCC1 | - | - | - | 75 | - | -
O=C1CNC(=S)N1C1CCCCCC1 | -5.6 | - | - | - | - | -
COc1cc([N+](=O)[O-])cc(/C=N/NC(=O)c2cc(-c3ccccc3)nc3ccccc23)c1O | - | - | - | 117 | - | -
COc1ccccc1N1CCN(C(=O)c2ccc(-c3nc4ccccc4s3)o2)CC1 | . | - | - | - | . | .
CCOC(=O)N1CCN(S(=O)(=O)c2ccc(F)c(C(=O)Nc3cccc(Cl)c3C)c2)CC1 | - | - | - | - | - | -
